ChEMBL document CHEMBL4049458, “Structure-Based Optimization of Thiophene[3,2-d]pyrimidine Derivatives as Potent HIV-1 Non-nucleoside Reverse Transcriptase Inhibitors with Improved Potency against Resistance-Associated Variants” (J Med Chem, 2017)

What was measured:
[1] = Inhibition of recombinant wild type HIV1 3B reverse transcriptase infected in human MT4 cells assessed as decrease in biotin-dUTP incorporation after 1 hr; type: cell-based; conditions: Human immunodeficiency virus 1, 3B, MT4, 1 h
Outline: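 Recombinant HIV-1 RT assayed with a kit ELISA. Enzyme, reconstituted template and nucleotides (DIG-dUTP, biotin-dUTP, dTTP) were incubated in incubation buffer with or without inhibitor for 1 h at 37 °C. Product was captured on streptavidin plates for 1 h at 37 °C, then anti-DIG-POD was added for 1 h at 37 °C, followed by ABTS. Read at OD405.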

[2] = Cytotoxicity against human MT4 cells assessed as cell viability after 5 days by MTT assay; type: cell-based
[3] = tested on: Human immunodeficiency virus 1; assay: Antiviral activity against wild type HIV1 3B harboring reverse transcriptase infected in human MT4 cells assessed as protection against virus induced cytotoxicity after 5 days by MTT assay; type: functional, cell-based; conditions: Human immunodeficiency virus 1, 3B, MT4, 120 h
[4] = Selectivity index, ratio of CC50 for human MT4 cells to EC50 for reverse transcriptase E138K mutant in human MT4 cells infected HIV1 3B; conditions: MT4 cells
[5] = Selectivity index, ratio of CC50 for human MT4 cells to EC50 for wild type HIV1 3B harboring reverse transcriptase infected in human MT4 cells; conditions: MT4 cells
[6] = Selectivity index, ratio of CC50 for human MT4 cells to EC50 for reverse transcriptase Y181C mutant in human MT4 cells infected HIV1 3B; conditions: MT4 cells
[7] = Selectivity index, ratio of CC50 for human MT4 cells to EC50 for reverse transcriptase K103N mutant in human MT4 cells infected HIV1 3B; conditions: MT4 cells
[8] = Selectivity index, ratio of CC50 for human MT4 cells to EC50 for reverse transcriptase L100I mutant in human MT4 cells infected HIV1 3B; conditions: MT4 cells
[9] = Selectivity index, ratio of CC50 for human MT4 cells to EC50 for reverse transcriptase F227L/V106A double mutant in human MT4 cells infected HIV1 3B; conditions: MT4 cells
[10] = tested on: Human immunodeficiency virus 2; assay: Antiviral activity against HIV2 ROD harboring reverse transcriptase infected in human MT4 cells assessed as protection against virus induced cytotoxicity after 5 days by MTT assay; type: functional, cell-based; conditions: Human immunodeficiency virus 2, ISOLATE ROD, MT4, 120 h
[11] = Selectivity index, ratio of CC50 for human MT4 cells to EC50 for reverse transcriptase Y188L mutant in human MT4 cells infected HIV1 3B; conditions: MT4 cells
[12] = Selectivity index, ratio of CC50 for human MT4 cells to EC50 for HIV1 RES056 reverse transcriptase K103N/Y181C double mutant infected in human MT4 cells; conditions: MT4 cells
[13] = Fold resistance, ratio of EC50 for reverse transcriptase E138K mutant in human MT4 cells infected HIV1 3B to EC50 for wild type HIV1 3B harboring reverse transcriptase infected in human MT4 cells; type: functional
Outline: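 MT-4 cells at 6 × 10^5 cells/mL were infected with WT HIV-1 IIIB or RT-mutant strains at 100−300 CCID50, with 5-fold serial compound dilutions in triplicate wells. After 5 days, viability was read by MTT reduction at 540 and 690 nm, using the median OD of three wells. […] Fold resistance is mutant EC50 divided by WT EC50.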

Row | SMILES | IC50 [1] [µM] | CC50 at 120 h [2] [µM] | EC50 [3] [µM] | selectivity ratio [4] | selectivity ratio [5] | selectivity ratio [6] | selectivity ratio [7] | selectivity ratio [8] | selectivity ratio [9] | EC50 [10] [µM] | selectivity ratio [11] | selectivity ratio [12] | Ratio EC50 [13]
1 | Cc1cc(C#N)cc(C)c1Oc1nc(NC2CCC(NCc3ccc(S(N)(=O)=O)cc3)CC2)nc2ccsc12 (configuration not stated) | 4.02 | 3.69 | 0.0422 |  |  |  |  |  |  |  |  |  | 
2 | Cc1cc(/C=C/C#N)cc(C)c1Oc1nc(NC2CCN(Cc3cccc(Br)c3)CC2)nc2ccsc12 |  | 7.95 | 0.0258 | 61 | 308 | 62 | 269 | 279 | 85 | > 7.95 | 48 | 37 | 
3 | Cc1cc(C#N)cc(C)c1Oc1nc(NC2CCC(NCc3ccc(C#N)cc3)CC2)nc2ccsc12 (configuration not stated) |  | 5.15 | 3.81 | < 1 | 1.3 | < 1 | < 1 | < 1 | < 1 | > 5.15 | ≤ 1 | < 1 | 
4 | Cc1cc(C#N)cc(C)c1Oc1nc(NC2CCN(Cc3ccc(S(N)(=O)=O)cc3)CC2)nc2sccc12 | 0.42 | 24.1 | 0.00197 | 3180 | 12300 | 3160 | 7370 | 5440 | 2730 | > 24.1 | 3170 | 625 | 
5 | Cc1cc(/C=C/C#N)cc(C)c1Oc1nc(NC2CCN(Cc3ccccc3C#N)CC2)nc2ccsc12 |  | 2.28 | 0.00966 | 53 | 236 | 66 | 130 | 151 | 60 | > 2.28 | 18 | 7 | 
6 | Cc1cc(C#N)cc(C)c1Oc1nc(NC2CCC(NCc3ccc(Br)cc3)CC2)nc2ccsc12 (configuration not stated) |  | 3.45 | 0.339 | 4 | 10 | < 1 | ≤ 5 | ≤ 2 | < 1 | > 3.45 | < 1 | < 1 | 
7 | CCOC(=O)c1ccc(CN2CCC(Nc3nc(Oc4c(C)cc(C#N)cc4C)c4ccsc4n3)CC2)cc1 |  | > 230 | 0.0989 | > 463 | > 2330 | > 207 | > 625 | > 160 | > 63 | > 230 | > 124 | > 6 | 
8 | Cc1cc(/C=C/C#N)cc(C)c1Oc1nc(NC2CCN(Cc3ccccc3Cl)CC2)nc2ccsc12 |  | 4.93 | 0.0274 | 31 | 179 | 37 | 169 | 162 | 68 | > 4.93 | 24 | 30 | 
9 | Cc1cc(C#N)cc(C)c1Oc1nc(NC2CCC(NCc3cccc(C(F)(F)F)c3)CC2)nc2ccsc12 (configuration not stated) |  | 0.707 | 0.174 | < 1 | 4 | < 1 | < 1 | < 1 | < 1 | > 0.707 | < 1 | < 1 | 
10 | Cc1cc(C#N)cc(C)c1Oc1nc(NC2CCN(Cc3ccc(C(N)=O)cc3)CC2)nc2sccc12 |  | 4.93 | 0.152 | 6 | 32 | 20 | 11 | 9 | < 1 | > 4.93 | < 1 | 3 | 
11 | Cc1cc(C#N)cc(C)c1Oc1nc(NC2CCC(NCc3ccc(S(C)(=O)=O)cc3)CC2)nc2ccsc12 (configuration not stated) |  | 75.2 | 0.0573 | 556 | 1320 | < 1 | 212 | ≤ 1 | < 1 | > 75.2 | ≤ 1 | < 1 | 2.4
12 | Cc1cc(/C=C/C#N)cc(C)c1Oc1nc(NC2CCN(Cc3ccc(Br)cc3)CC2)nc2ccsc12 |  | 6.79 | 0.0283 | 44 | 240 | 53 | 227 | 117 | 42 | > 6.79 | 24 | 44 | 
13 | Cc1ccccc1CN1CCC(Nc2nc(Oc3c(C)cc(/C=C/C#N)cc3C)c3sccc3n2)CC1 |  | 2.83 | 0.0157 | 22 | 180 | 33 | 114 | 60 | 46 | > 2.83 | 16 | 3 | 
14 | Cc1cc(/C=C/C#N)cc(C)c1Oc1nc(NC2CCN(Cc3ccc(S(C)(=O)=O)cc3)CC2)nc2ccsc12 | 0.89 | 1.8 | 0.00232 |  |  |  |  |  |  |  |  |  | 
15 | Cc1cc(/C=C/C#N)cc(C)c1Oc1nc(NC2CCN(Cc3ccc(C#N)cc3)CC2)nc2ccsc12 |  | 2.67 | 0.00526 | 91 | 509 | 86 | 494 | 364 | 118 | > 2.68 | 81 | 45 | 
16 | Cc1cc(/C=C/C#N)cc(C)c1Oc1nc(NC2CCN(Cc3ccc(Cl)cc3)CC2)nc2ccsc12 |  | 3.98 | 0.0256 | 26 | 156 | 51 | 159 | 93 | 37 | > 3.98 | 22 | 20 | 
17 | Cc1cc(/C=C/C#N)cc(C)c1Oc1nc(NC2CCN(Cc3cccc(F)c3)CC2)nc2ccsc12 |  | 4.76 | 0.00973 | 150 | 489 | 138 | 226 | 216 | 84 | > 4.76 | 30 | 38 | 
18 | CCOC(=O)c1ccc(CN2CCC(Nc3nc(Oc4c(C)cc(/C=C/C#N)cc4C)c4sccc4n3)CC2)cc1 |  | ≥ 3.61 | 0.0146 | ≥ 96 | ≥ 247 | ≥ 110 | ≥ 273 | ≥ 134 | ≥ 42 | > 3.61 | ≥ 22 | ≥ 22 | 
19 | Cc1cc(/C=C/C#N)cc(C)c1Oc1nc(NC2CCN(Cc3ccc(F)cc3)CC2)nc2ccsc12 |  | 2.58 | 0.00586 | 74 | 441 | 95 | 405 | 181 | 25 | > 2.58 | 17 | 20 | 
20 | Cc1cc(/C=C/C#N)cc(C)c1Oc1nc(NC2CCN(Cc3ccncc3)CC2)nc2ccsc12 |  | 4.78 | 0.00334 | 560 | 1430 | 825 | 859 | 752 | 322 | > 4.78 | 148 | 162 | 
21 | Cc1cc(C#N)cc(C)c1Oc1nc(NC2CCC(NCc3ccc(O)cc3)CC2)nc2ccsc12 (configuration not stated) |  | 20.1 | 1.31 | 5 | 15 | < 1 | 4 | < 1 | < 1 | > 20.1 | < 1 | < 1 | 
